# From ChEMBL document CHEMBL4513216, “Probing the Open Global Health Chemical Diversity Library for Multistage-Active Starting Points for Next-Generation Antimalarials” (ACS Infect Dis, 2020)
# Test: Toxicity liver stage against HepG2, at 10uM
# Type: cell-based
# Set-up: test concentration 10 uM, cell line HepG2-A16-CD81EGFP
# Details: human, HepG2-A16-CD81EGFP cells; read-out: INHIBITION
# Method in brief: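 Uninfected HepG2-A16-CD81EGFP cells, 3 × 10^3 per well, 1536-well, plated on prespotted compound at 10 μM final, parasite-free screening media added to match infected plates; puromycin 10 μM positive, DMSO 0.5% negative; run in parallel with 48 h PbLuc assay at 37 °C, 5% CO2; viability by CellTiter-Glo luminescence, normalized to controls.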
row,Structure (SMILES),cytotoxicity at 10 µM
1,Cc1csc(CCNc2ccc(C#N)cn2)n1,0.738%
2,Cc1nn(C)c(Cl)c1S(=O)(=O)N(C)C,3.66%
3,Cn1ccnc1CNC[C@H]1Cn2cc(-c3ccccc3)nc2CO1,-6.09%
4,c1cc(-c2noc([C@@H]3CCCN3CC3CC3)n2)cc(N2CCCC2)n1,4.12%
5,COCCNC(=O)[C@@H](C)[C@@H]1CCc2c(C)cc(OCC(=O)O)c(C)c2C1,0.523%
6,c1cncc(O[C@H]2COCCN(CC3CC3)C2)c1,3.38%
7,CCn1nc(Br)nc1Sc1ccccc1NC(C)=O,-6.17%
8,CCOc1ccccc1NC(=O)Nc1cc(N2CCCC2)ncn1,-0.113%
9,CN1CC(c2ccccc2)C2(CCN(C(=O)c3ccc[nH]3)CC2)C1=O (centres undefined),9.25%
10,CNC(=O)N1CCC2(COCc3c(C)nc(NCc4ccco4)nc32)C1 (centres undefined),11.2%
11,COCC1CN(Cc2ccoc2)Cc2cn(CC3CCOCC3)nc21 (centres undefined),11.6%
12,O=C(NCC1CCOCC1)[C@@H]1C[C@@H]2[C@@H](CCN2Cc2ccoc2)O1,5%
13,CNC(=O)N1CCC2(CC1)CC[C@@]1(C(=O)NC)CN(S(C)(=O)=O)C[C@@H]21,-3.91%
14,Cc1ccc(N2CC[C@H]3OCC[C@@]3(C(=O)NCC3CC3)C2)nn1,3.22%
15,Cc1noc(C)c1CN1CCC2(CC1)NC(=O)CC2c1cnn(C)c1 (centres undefined),5.64%
16,Cc1cccc(CSc2ncc(Cl)c(C(=O)O)n2)c1,3.86%
17,CC(=O)c1nn(-c2cccc(Cl)c2)c(C)c1C(C)=O,-3.55%
18,COc1cccc2c3c(c(=O)n(C)c12)CCC(C)(C)O3,0.55%
19,COC(=O)CC(c1ccccc1)c1oc(C)cc(=O)c1O (centres undefined),26.7%
20,CC(NC(=O)c1ccc(Cl)cc1)c1nnc(SCC(N)=O)n1C (centres undefined),6.27%
21,CCn1nnc(NCc2ccc(-c3ccc(Br)cc3)o2)n1,-10.1%
22,CCn1ccc(-c2cc(C(=O)O)n3nc(C)c(Cl)c3n2)n1,-3.48%

row,Structure (SMILES),cytotoxicity at 10 µM
1,CN(C)Cc1cnc(C2CCN(C(=O)c3cccc(Cl)c3)C2)[nH]1 (centres undefined),-3.36%
2,Cc1csc(NC(=O)C2(C)CN(C)CCO2)n1 (centres undefined),-3.67%
3,CC(C)(C)c1cc(C(=O)N2CCOC(c3cnccn3)C2)[nH]n1 (centres undefined),2.02%
4,CN1C[C@@H](c2cccc(F)c2)[C@H]2[C@H]1CCCCCN2C(=O)C1CC1,4.21%
5,CN(C)c1nccc(C2CCCN2S(=O)(=O)c2cn(C)cn2)n1 (centres undefined),-20.2%
6,Cc1cc(C)nc(C2CCN(C(=O)c3cnc(N(C)C)nc3)C2)n1 (centres undefined),-18.1%
7,COc1ccc(OC)c(C(O)CN2CCC(N3CCC(C)CC3)CC2)c1 (centres undefined),-25.5%
8,CN(C)CC(=O)N1CCCCC1c1nc(N)ncc1-c1ccccc1 (centres undefined),-0.155%
9,CC(NC(N)=O)C(=O)N(C)Cc1cccc(C(F)(F)F)c1 (centres undefined),-5.14%
10,Cc1nn(C)c2ncc(NC(=O)N(C)Cc3cnn(C)c3)cc12,-0.768%
11,CNC(=O)[C@@H](C)NC(=O)c1cc(-c2ccc(F)cc2)c(C)s1,-5.2%
12,CC(C)c1nn(C)c(N(C)C)c1CNC1CCOc2ccccc21 (centres undefined),9.36%
13,CC(Oc1ccc(F)c(F)c1)C(=O)N(CC(N)=O)C1CCCC1 (centres undefined),-0.146%
14,O=C(OCc1cccc(F)c1)c1cccc(C(=O)N2CCCC2)n1,-1.6%
15,O=C(CNC1CCc2ncnn2C1)NCCc1cccs1 (centres undefined),-10.9%
16,O=C(COC1CCCCC1)N1CCN(C(=O)Cc2ccccn2)CC1,-1.3%
17,CCC(CC)C(=O)NCCC(=O)N1CCN(c2ccccn2)CC1,4.65%
18,O=S(=O)(c1ccc(C(F)(F)F)cc1)N1CCC(OCc2ccccn2)C1 (centres undefined),1.22%
19,Cc1nnc(NCCC(=O)NCc2ccccc2)c(C#N)c1C,-3.57%
20,Cc1cccc(OC2CCN(c3ncc(C#N)cc3Cl)CC2)n1,8.13%
21,CCc1noc(CS(=O)(=O)C/C=C/c2ccccc2)n1,-18.4%
22,CCN(Cc1nnnn1C1CC1)c1cc(C)ccc1C,9.21%

row,Structure (SMILES),cytotoxicity at 10 µM
1,CCC(NCc1cccc(Cl)c1)c1ccccc1OCC(=O)NC (centres undefined),-2.65%
2,Cc1ncc(CNc2ccc(C(=O)NCc3ccco3)cc2C)s1,-10.5%
3,Cc1ccc(C2CSCCN2C(=O)c2ccnc(N(C)C)c2)o1 (centres undefined),12.8%
4,Cc1n[nH]c(C2CN(Cc3csc(C4CC4)n3)CCO2)n1 (centres undefined),-0.18%
5,CC(NC(=O)c1ccc(CS(C)(=O)=O)o1)c1ccc(F)c(F)c1 (centres undefined),-5.85%
6,CCC1CN(C(=O)COc2ccc(C)nc2)CCO1 (centres undefined),-3.7%
7,COC(C)(C)c1noc(C2(C#N)CCCCC2)n1,-2.11%
8,CCC(C)(NCC(=O)Nc1nc(C)cs1)c1nc(C)cs1 (centres undefined),16.4%
9,Cc1cnc(C(=O)N(CCN(C)C)Cc2ccc(Cl)cc2)cn1,1.58%
10,CCOc1cc(C)nc(N2CCN(Cc3nccn3C)CC2)n1,-4.04%
11,CN1CCC2(CCN(C(=O)c3cccnc3)C2)C1 (centres undefined),-101%
12,Cn1cc2c(n1)C(COCC1CC1)CN(Cc1ccccn1)C2 (centres undefined),-1.8%
13,Cc1cccc(-c2nc(N)nc3c2CN(C(=O)C2CCCC2)C3C)c1 (centres undefined),13.2%
14,Cn1c(-c2ccccc2Cl)nc2cc(C(=O)NCCS(C)(=O)=O)cnc21,-3.2%
15,CCNC(=O)C1CCN(Cc2ccc(C(=O)Nc3cnns3)cc2)C1 (centres undefined),9.2%
16,O=C1NCCc2c1sc1ccc(C(=O)N3CC[C@H](CO)[C@H](O)C3)cc21,-1.7%
17,O[C@@]1(CNCCOc2ccccc2)CCCN2CCCC[C@@H]21,-2.96%
18,CCc1nnsc1-c1nc(C(C)C)nn1-c1ccc2c(c1)OCO2,-9.69%
19,O=C1CC2(CCN(Cc3ncc[nH]3)CC2)CN1Cc1ccc(Cl)cc1,5.85%
20,Cc1nc(CCN)cc(N(C)Cc2nc3ccc(F)cc3[nH]2)n1,-0.581%
21,O=C(Nc1ccccc1OCCc1ccccn1)N1CCOCC(O)C1 (centres undefined),4.25%
22,CN(Cc1ccsc1)Cc1nc(-c2cnccn2)no1,-0.164%

row,Structure (SMILES),cytotoxicity at 10 µM
1,CC(Cn1cncn1)NCc1ccc2nonc2c1 (centres undefined),3.05%
2,c1cn(Cc2nnc(C3CCN(C4CCCCC4)CC3)n2C2CC2)cn1,-6.79%
3,C[C@@H]1CN(C(=O)C2CCS(=O)(=O)CC2)CC[C@@]1(O)C1CCOCC1,-9.34%
4,Cn1ccnc1-c1nccn1C[C@@H]1CCCN2CCCC[C@H]12,2.68%
5,CCN(CC)Cc1cc(C(=O)N2CCC3(CC2)NCCNC3=O)c(C)o1,4.01%
6,c1cc2c(cc1C[C@@H]1CC[C@H](CN3CCCOCC3)O1)OCO2,-12.9%
7,c1ccc2c(c1)CC(CNCc1ccncc1)(N1CCCCC1)C2,-7.72%
8,CN1CC2(CCN(C(=O)CCCOCc3ccccc3)C2)OC1=O (centres undefined),4.49%
9,CSCC(=O)N1CCc2c(cnc(C)c2-c2noc(-c3cc[nH]n3)n2)C1,1.87%
10,COc1cccc([C@@H]2CN(C(=O)c3ccc(C)cc3O)C[C@H]2C(=O)O)c1,6.49%
11,CC(=O)N1CCNCC1c1cccc(C(=O)N(C)C)c1 (centres undefined),4.45%
12,CN(C)c1ccc(C(=O)N2CCCN(Cc3cnn(C)c3)CC2)nn1,-5.28%
13,Cc1cc(C)c(CNC(=O)C2CCN(c3cnccn3)CC2)c(=O)[nH]1,-10.7%
14,Cc1cc(CN2CCCC2c2c(C)nn(C)c2Cl)no1 (centres undefined),-6.98%
15,Cc1cnn(CC2CCCN2C(=O)c2cc(C)no2)c1 (centres undefined),-0.194%
16,CCc1ncc2c(n1)CN(CC(=O)NCCOc1ccccc1)CC2,-2.11%
17,COC(=O)c1ccc(N2CCN(CCC(=O)NC(N)=O)C(C)C2)cc1 (centres undefined),-6.39%
18,CCOc1cc(C(=O)N2CCCC(c3noc(C)n3)C2)ccn1 (centres undefined),-4.49%
19,CC(C)(C)c1nnc(CN2CCCC(Cn3cncn3)C2)o1 (centres undefined),-6.31%
20,Cc1nc(C)n(CC2CCCN(CC(=O)Nc3nncs3)C2)n1 (centres undefined),-3.79%
21,Cc1cc(CN2CCN(C(=O)NC(C)Cn3ccnc3)CC2)no1 (centres undefined),-8.54%
22,N#CC1(C(=O)N2CCN(Cc3cscn3)CC2)CCCC1,-8.08%

row,Structure (SMILES),cytotoxicity at 10 µM
1,CCc1nc(CN(C(C)=O)C2CCN(Cc3cnc(C)cn3)C2)no1 (centres undefined),-4.51%
2,CCCC(Nc1c(C#N)c(=O)n(C)c(=O)n1C)c1ccc(F)cc1F (centres undefined),-13.2%
3,CC(C(=O)Nc1ncccn1)N1CCCN(c2nccs2)CC1 (centres undefined),-2.55%
4,CCOC(=O)CSc1nnc([C@@H](N)CC(C)C)o1,6.76%
5,COc1cccc2[nH]c(C(=O)N3CCNCC3C(N)=O)cc12 (centres undefined),4.57%
6,O=C(NCC1CC[C@@H]2[C@@H]1OCCN2Cc1cccs1)c1ccco1 (some centres undefined),3.23%
7,Cc1nc(COC[C@H]2CCC[C@@]23CN(C(C)C)CCO3)cs1,-86.7%
8,CO[C@H]1CCN(S(=O)(=O)c2cn(C)cn2)[C@H]1Cc1cccnc1,-9.31%
9,CN(C)C(=O)c1ccc(C2CCCNC2)nc1 (centres undefined),-20.7%
10,Cn1cc(CN2CCC(F)(F)C3(CCN(c4ncc(F)cn4)C3)C2)cn1 (centres undefined),1.2%
11,Cc1cnc(N2CCC3(CC2)COCCN(C(C)C)C3)nc1,-121%
12,O=C(C1CCCO1)N1CCC2(CC1)COCCN(Cc1cccnc1)C2 (centres undefined),-108%
13,COCCC(=O)NC1CCN(CC2(c3cccc(F)c3)CCCC2)CC1,-24.7%
14,O=C1COC2(COCCN(Cc3cccnc3)C2)CN1c1ccoc1 (centres undefined),3.22%
15,Cc1ccc(CN2CCC3(CC(=O)N(c4cccc(F)c4)C3)C2)o1 (centres undefined),-140%
16,CC1=N[C@@]2(CC[C@@H]3CN(CC4CC4)C[C@@H]32)C(=O)N1CC1CC1,3.82%
17,CC(=O)N1CCO[C@@H]2CN(C(=O)NCc3cccnc3)CC[C@@H]2C1,7.34%
18,O=C(c1n[nH]c2c1CN(C1CCOC1)CC2)N1CCCC1 (centres undefined),-1.07%
19,O=C(c1cnccn1)N1CCC(F)(F)C2(CCN(c3ccccn3)C2)C1 (centres undefined),11.9%
20,CCCn1nccc1NC(=O)CN1CCCC1Cn1cccn1 (centres undefined),-5.47%
21,O=C1CCCC2=Nc3nonc3NC(c3ccccc3F)C12 (centres undefined),1.08%
